For 10 compounds, IC50, pC60 and pC25 results are on record in ChEMBL document CHEMBL1122788, “Quantitative relationships between alpha-adrenergic activity and binding affinity of alpha-adrenoceptor agonists and antagonists” (J Med Chem, 1984).

For one assay, the target named is T1, Adrenergic receptor alpha-2 (Rattus norvegicus, UniProt P22086+P19328+P22909).
T1 sequence (P22086 whole entry): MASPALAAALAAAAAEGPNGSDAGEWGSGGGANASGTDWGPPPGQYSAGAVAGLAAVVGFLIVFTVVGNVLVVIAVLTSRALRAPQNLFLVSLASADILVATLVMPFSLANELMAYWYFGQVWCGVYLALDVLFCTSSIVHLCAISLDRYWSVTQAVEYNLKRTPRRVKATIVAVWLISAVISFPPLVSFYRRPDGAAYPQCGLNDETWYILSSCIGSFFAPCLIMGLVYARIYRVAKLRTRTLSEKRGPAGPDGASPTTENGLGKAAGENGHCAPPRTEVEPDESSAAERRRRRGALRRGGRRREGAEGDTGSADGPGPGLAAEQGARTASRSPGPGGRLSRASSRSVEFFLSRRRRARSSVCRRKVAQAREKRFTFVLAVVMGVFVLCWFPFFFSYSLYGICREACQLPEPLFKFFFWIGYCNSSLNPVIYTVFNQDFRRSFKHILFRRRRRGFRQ
T1 sequence (P19328 whole entry): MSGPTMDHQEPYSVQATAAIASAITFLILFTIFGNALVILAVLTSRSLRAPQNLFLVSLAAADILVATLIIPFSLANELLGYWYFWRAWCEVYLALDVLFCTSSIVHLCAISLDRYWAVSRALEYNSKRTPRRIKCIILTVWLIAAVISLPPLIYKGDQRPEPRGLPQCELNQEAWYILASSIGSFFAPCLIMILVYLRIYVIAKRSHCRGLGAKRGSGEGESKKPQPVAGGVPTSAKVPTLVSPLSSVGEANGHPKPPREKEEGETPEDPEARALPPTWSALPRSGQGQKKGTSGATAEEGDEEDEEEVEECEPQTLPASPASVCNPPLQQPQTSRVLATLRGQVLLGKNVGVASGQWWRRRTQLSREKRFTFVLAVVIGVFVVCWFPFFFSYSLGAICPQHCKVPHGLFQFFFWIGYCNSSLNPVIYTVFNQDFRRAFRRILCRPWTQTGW
T1 sequence (P22909 whole entry): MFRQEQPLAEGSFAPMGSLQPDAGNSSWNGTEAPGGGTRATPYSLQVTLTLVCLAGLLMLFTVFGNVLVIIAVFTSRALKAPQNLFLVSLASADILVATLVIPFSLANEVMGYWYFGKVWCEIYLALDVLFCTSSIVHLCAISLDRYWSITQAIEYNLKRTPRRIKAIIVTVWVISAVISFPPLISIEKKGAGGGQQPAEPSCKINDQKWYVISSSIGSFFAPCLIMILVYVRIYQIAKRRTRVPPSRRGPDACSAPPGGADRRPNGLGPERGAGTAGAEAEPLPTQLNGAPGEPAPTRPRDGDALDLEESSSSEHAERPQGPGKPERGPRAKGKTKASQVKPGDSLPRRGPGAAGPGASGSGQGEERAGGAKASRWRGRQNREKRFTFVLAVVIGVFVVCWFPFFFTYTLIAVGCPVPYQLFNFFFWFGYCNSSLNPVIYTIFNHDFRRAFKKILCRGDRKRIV
In words: 50% inhibition of specific [3H]clonidine binding (0.4 nM) to Alpha-2 adrenergic receptors in rat isolated brain membranes. The class given is cell membranes, Membrane. In short, it runs like this:
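Whole rat brain (minus cerebellum) from male Wistar rats (200–250 g), homogenized in ice-cold 50 mM Tris-HCl pH 7.7 and washed twice at 50000g. Bound ligand was collected by rapid filtration and counted. IC50 was derived by log-probit analysis.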
The IC50 is the concentration that gives 50% inhibition. Higher therefore signals weaker potency in that assay. `N=C(N)N/N=C/c1c(Cl)cccc1Cl` [GUANABENZ] came in with a 50% inhibitory concentration (IC50) of 0.0017 µM.
The same measure, in the same setting: with `COc1ccc(OC)c(C(O)C(C)N)c1` (stereo not given) [METHOXAMINE] the figure was 3.6 µM.

A further assay addresses T1, Adrenergic receptor alpha-2. The experiment in a line: Binding affinity against Alpha-2 adrenergic receptor is the ability to inhibit the specific [3H]clonidine binding (0.4 nM) to rat isolated brain membranes by 50% was reported; 1.6*10e-8. Further details: species or system Membrane. In short, it runs like this: (§1)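 Whole rat brain (minus cerebellum) from male Wistar rats (200–250 g), homogenized in ice-cold 50 mM Tris-HCl pH 7.7 and washed twice at 50000g. […] Bound ligand was collected by rapid filtration and counted. IC50 was derived by log-probit analysis.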
Compound `c1cc2c(c(NC3=NCCN3)c1)CCCC2` [TRAMAZOLINE] came in with an IC50 of 0.016 µM.

The target is the same in another assay. In words: Binding affinity against Alpha-2 adrenergic receptor is the ability to inhibit the specific [3H]clonidine binding (0.4 nM) to rat isolated brain membranes by 50% was reported; 2.5*10e-8. In kind it is tissue-based, Membrane.
For the compound `C=CCN1CCc2nc(N)sc2CC1` [TALIPEXOLE], the IC50 was 0.025 µM.

The target is the same in a further assay. The experiment in a line: Binding affinity against Alpha-2 adrenergic receptor is the ability to inhibit the specific [3H]clonidine binding (0.4 nM) to rat isolated brain membranes by 50% was reported; 9.1*10e-9. The class given is tissue-based, Membrane. The procedure, abridged: as §1
As for `Cc1csc(Cl)c1NC1=NCCN1` [TIAMENIDINE], the IC50 came out at 0.0091 µM.

The target is the same in another assay. The experiment in a line: Binding affinity against alpha-2 adrenergic receptor is the ability to inhibit the specific [3H]clonidine binding (0.4 nM) to rat isolated brain membranes by 50% was reported. Further details: species or system Membrane. In short, it runs like this:
as §1
Regarding `Oc1ccc(NC2=NCCN2)cc1O`, the IC50 is 0.014 µM.

For the next assay, the target named is T2, Adrenergic receptor alpha-1 (Rattus norvegicus, UniProt P15823+P23944+P43140).
T2 sequence (P15823 whole entry): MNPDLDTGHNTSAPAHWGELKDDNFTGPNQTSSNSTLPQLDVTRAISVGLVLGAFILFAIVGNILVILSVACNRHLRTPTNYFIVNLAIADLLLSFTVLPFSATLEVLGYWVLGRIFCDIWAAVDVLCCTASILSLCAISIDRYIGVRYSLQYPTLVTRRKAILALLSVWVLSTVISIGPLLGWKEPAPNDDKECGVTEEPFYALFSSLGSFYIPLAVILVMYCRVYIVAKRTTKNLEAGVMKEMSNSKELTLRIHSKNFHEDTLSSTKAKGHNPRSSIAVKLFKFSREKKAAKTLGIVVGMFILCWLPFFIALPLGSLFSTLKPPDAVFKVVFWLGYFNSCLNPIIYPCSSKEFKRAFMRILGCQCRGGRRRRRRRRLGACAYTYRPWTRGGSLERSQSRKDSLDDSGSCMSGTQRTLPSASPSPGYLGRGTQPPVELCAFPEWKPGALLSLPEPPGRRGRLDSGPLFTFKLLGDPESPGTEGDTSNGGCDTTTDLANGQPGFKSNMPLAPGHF
T2 sequence (P23944 whole entry): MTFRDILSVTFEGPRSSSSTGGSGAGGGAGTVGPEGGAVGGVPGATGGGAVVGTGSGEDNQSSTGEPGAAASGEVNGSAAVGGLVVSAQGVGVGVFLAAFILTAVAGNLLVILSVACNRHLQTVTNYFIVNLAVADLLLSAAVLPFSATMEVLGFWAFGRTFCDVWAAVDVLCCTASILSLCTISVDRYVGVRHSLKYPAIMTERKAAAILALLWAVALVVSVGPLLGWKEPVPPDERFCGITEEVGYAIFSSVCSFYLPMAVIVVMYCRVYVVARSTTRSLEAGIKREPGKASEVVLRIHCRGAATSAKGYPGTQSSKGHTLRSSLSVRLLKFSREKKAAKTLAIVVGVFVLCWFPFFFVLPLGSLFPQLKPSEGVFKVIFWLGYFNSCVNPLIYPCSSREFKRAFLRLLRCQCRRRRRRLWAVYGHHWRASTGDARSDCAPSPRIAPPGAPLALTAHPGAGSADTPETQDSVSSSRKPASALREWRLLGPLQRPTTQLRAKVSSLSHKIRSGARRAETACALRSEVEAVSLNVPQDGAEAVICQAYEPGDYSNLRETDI
T2 sequence (P43140 whole entry): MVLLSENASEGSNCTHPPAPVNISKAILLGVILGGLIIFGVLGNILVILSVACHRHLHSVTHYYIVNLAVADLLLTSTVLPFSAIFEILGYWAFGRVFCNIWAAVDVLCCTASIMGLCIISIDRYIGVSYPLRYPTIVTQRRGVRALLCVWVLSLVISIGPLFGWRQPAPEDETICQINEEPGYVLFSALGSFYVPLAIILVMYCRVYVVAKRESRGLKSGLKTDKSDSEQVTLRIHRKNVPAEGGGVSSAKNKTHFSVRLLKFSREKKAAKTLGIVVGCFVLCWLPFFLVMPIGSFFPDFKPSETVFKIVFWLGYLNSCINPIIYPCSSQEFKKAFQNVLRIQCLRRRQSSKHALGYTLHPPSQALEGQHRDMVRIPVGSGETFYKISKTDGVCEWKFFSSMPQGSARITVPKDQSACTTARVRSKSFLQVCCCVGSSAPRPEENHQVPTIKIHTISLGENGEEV
The experiment in a line: Binding affinity against alpha-1 adrenergic receptor is the ability to inhibit the specific [3H]-prazosin binding (0.2 nM) to rat isolated brain membranes by 50% was reported; 4.85*10e-6. In kind it is tissue-based, Membrane. In short, it runs like this:
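Whole rat brain (minus cerebellum) from male Wistar rats (200–250 g), homogenized in ice-cold 50 mM Tris-HCl pH 7.7 and washed twice at 50000g. […] Bound ligand was collected by filtration and counted. IC50 was derived by log-probit analysis.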
The compound `Cc1csc(Cl)c1NC1=NCCN1` [TIAMENIDINE] registered an IC50 of 4.85 µM.

In a further assay the target is T2, Adrenergic receptor alpha-1. In words: Binding affinity against alpha-1 adrenergic receptor is the ability to inhibit the specific [3H]-prazosin binding (0.2 nM) to rat isolated brain membranes by 50% was reported; 5*10e-4. The class given is tissue-based, Membrane. The procedure, abridged:
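Brain membranes were prepared from male Wistar rats (200–250 g, cerebellum removed) in ice-cold 50 mmol/L Tris-HCl, pH 7.7, with two 50000g spins, and used at 1 mg/mL protein (Lowry). […] Bound label was collected by vacuum filtration and counted. IC50 came from log probit analysis.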
The compound `C=CCN1CCc2nc(N)sc2CC1` [TALIPEXOLE] showed a concentration for half-maximal inhibition (IC50) of 500 µM.

Another assay relates to Rattus norvegicus. The experiment in a line: Hypertensive activity (increase in arterial pressure to 60 mmHg)) after i.v. administration to pithed rats.
Take `Oc1ccc(NC2=NCCN2)cc1O`: the pC60 was determined as 2.44 uM kg-1.
Same read-out and setting: next, `Clc1cccc(Cl)c1NC1=NCCN1` [CLONIDINE]: 1.78 uM kg-1.
The compound `N=C(N)N/N=C/c1c(Cl)cccc1Cl` [GUANABENZ] registered a pC60 of 0.93 uM kg-1.
`COc1ccc(OC)c(C(O)C(C)N)c1` (stereo not given) [METHOXAMINE]: the pC60 is listed as 0.75 uM kg-1.
Consider `c1ccc2c(CC3=NCCN3)cccc2c1` [NAPHAZOLINE], for which the pC60 is recorded as 1.83 uM kg-1.
The same measure, in the same setting: next, `CNC[C@H](O)c1cccc(O)c1` [PHENYLEPHRINE]: 1.55 uM kg-1; `C=CCN1CCc2nc(N)sc2CC1` [TALIPEXOLE]: 0.69 uM kg-1.
Still for that read-out and setting: next, `Cc1csc(Cl)c1NC1=NCCN1` [TIAMENIDINE]: 1.2 uM kg-1; `c1cc2c(c(NC3=NCCN3)c1)CCCC2` [TRAMAZOLINE]: 1.8 uM kg-1.

The test system of a further assay is Rattus norvegicus. In words: Hypotensive activity (25% decrease in arterial pressure) after i.v. administration to anesthetized normotensive rats.
`Brc1c(NC2=NCCN2)ccc2nccnc12` [BRIMONIDINE]: the pC25 is recorded as 1.55 uM kg-1.
On the same count and under the same terms, next, `Clc1cccc(Cl)c1NC1=NCCN1` [CLONIDINE]: 2.04 uM kg-1.
On the same count and under the same terms, with `c1ccc2c(CC3=NCCN3)cccc2c1` [NAPHAZOLINE] the figure was 0.95 uM kg-1.
Same read-out and setting: next, `C=CCN1CCc2nc(N)sc2CC1` [TALIPEXOLE]: 1.43 uM kg-1.
`Cc1csc(Cl)c1NC1=NCCN1` [TIAMENIDINE]: the pC25 came to 0.69 uM kg-1.
`c1cc2c(c(NC3=NCCN3)c1)CCCC2` [TRAMAZOLINE]: the pC25 was found to be 0.55 uM kg-1.

A further assay concerns the target T2, Adrenergic receptor alpha-1. The experiment in a line: Binding affinity against alpha-1 adrenergic receptor is the ability to inhibit the specific [3H]prazosin binding (0.2 nM) to rat isolated brain membranes by 50% was reported.
For the compound `Oc1ccc(NC2=NCCN2)cc1O`, the half-maximal inhibitory concentration (IC50) turned out to be 5.1 µM.
The same measure, in the same setting: with `COc1ccc(OC)c(C(O)C(C)N)c1` (stereo not given) [METHOXAMINE] the figure was 170 µM.
